Assay results reported in ChEMBL document CHEMBL1140174, “A copper(I)-catalyzed 1,2,3-triazole azide-alkyne click compound is a potent inhibitor of a multidrug-resistant HIV-1 protease variant” (J Med Chem, 2008).
Activity calls are given as the source filed them. No cut-off for these calls is given here.

What was measured:
[1] = test system: Human immunodeficiency virus 1; assay: Antiviral activity against multidrug-resistant HIV1 with protease V82A, M46I, F53L, V77I, L24I, L63P mutation in human SupT1 cells assessed as inhibition of viral replication measured at 6 days postinfection by p24 ELISA assay; format: functional, organism-based; details: Human immunodeficiency virus 1, SUP-T1, 144 h
Method in brief: (§1)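 SupT1 cells (RPMI 1640, 10% FCS, 2mM L-glutamine, penicillin/streptomycin) infected with 10–100ng/mL p24 of virus at 37°C, washed, then cultured ± inhibitor at 1–4000 nM. Supernatant sampled every second day with media and inhibitor replenished. p24 measured by ELISA at 6 days post-infection, expressed as percentage of untreated cells; EC50 by nonlinear regression.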

[2] = test system: Human immunodeficiency virus 1; assay: Antiviral activity against multidrug-resistant HIV1 with protease V82A, M46I, F53L, V77I, L24I, L63P mutation in human SupT1 cells assessed as viral LTR-driven luciferase activity using TZM-bl cells; format: functional, organism-based; details: Human immunodeficiency virus 1, SUP-T1
Method in brief: (§2)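 SupT1 cells infected at MOI 0.001–0.005 and cultured with inhibitor at 1–4000 nM. On day 5–6, cell-free supernatant transferred to 10^4 TZM-bl cells carrying an HIV-1 LTR-driven luciferase reporter. Luciferase read by luminescence after 48 h. EC50 from nonlinear regression.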

[3] = Inhibition of multidrug-resistant HIV1 protease with V82A, M46I, F53L, V77I, L24I, L63P mutation; parameters: species or system Human immunodeficiency virus 1
Method in brief: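 Fluorogenic cleavage assay with purified protease in 25mM MES pH 5.6, 200mM NaCl, 5% glycerol, 1mM DTT. Final concentrations 25nM enzyme, 30μM anthranilyl substrate H-2992, inhibitor 0.001–600μM. Reaction started by adding substrate in a prewarmed plate, read by fluorescence. IC50 by nonlinear regression of initial velocities; Ki from Cheng-Prusoff.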

[4] = test system: Human immunodeficiency virus 1; assay: Antiviral activity against wild type HIV1 in human SupT1 cells assessed as inhibition of viral replication measured at 6 days postinfection by p24 ELISA assay; format: functional, organism-based; details: Human immunodeficiency virus 1, SUP-T1, 144 h; method in brief: as §1
[5] = test system: Human immunodeficiency virus 1; assay: Antiviral activity against wild type HIV1 in human SupT1 cells assessed as viral LTR-driven luciferase activity using TZM-bl cells; format: functional, organism-based; details: Human immunodeficiency virus 1, SUP-T1; method in brief: as §2
[6] = test system: Human immunodeficiency virus 1; assay: Antiviral activity against wild type HIV1 in human SubT1 cells assessed as inhibition of viral replication at 250 nM measured at 6 days postinfection by p24 ELISA assay; format: functional, organism-based
Method in brief: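 SupT1 cells (RPMI 1640, 10% fetal calf serum) were infected with wild-type HIV-1 (10–100ng/mL p24) at 37°C, washed, then cultured with inhibitor at 1–4000 nM. Every second day supernatant was sampled and medium plus inhibitor replaced. p24 was measured by ELISA 6 days post-infection and expressed as a percentage of untreated cells (relative p24).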

[7] = test system: Human immunodeficiency virus 1; assay: Antiviral activity against multidrug-resistant HIV1 with protease V82A, M46I, […], V77I, L24I, L63P mutation in human SubT1 cells assessed as inhibition of viral replication at 250 nM measured at 6 days postinfection by p24 ELISA assay relative to control; format: functional
Method in brief: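 SupT1 cells (RPMI 1640, 10% fetal calf serum, 2mM L-glutamine, penicillin/streptomycin) infected with 10–100ng/mL p24 of SupT1-grown virus at 37°C, washed, then resuspended in medium with or without inhibitor (1–4000 nM range). Supernatant sampled every second day with medium and inhibitor replenished. p24 quantified by ELISA 6 days post infection, expressed as percentage of untreated cells.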

[8] = target: Protease (Human immunodeficiency virus 1, UniProt Q9YQ12); assay: Inhibition of wild type HIV1 protease
Method in brief: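 Purified HIV-1 protease (expression and purification described in earlier work) is preincubated with inhibitor in 25mM MES pH 5.6, 200mM NaCl, 5% glycerol, 1mM DTT in a prewarmed plate. Final concentrations: 25nM protease, 30µM fluorogenic anthranilyl substrate H-2992, 0.001–600µM inhibitor. Cleavage is read as fluorescence intensity. IC50 comes from nonlinear regression of initial velocities against inhibitor concentration, and Ki is calculated with the Cheng-Prusoff equation.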

Protease, sequence (Q9YQ12 whole entry): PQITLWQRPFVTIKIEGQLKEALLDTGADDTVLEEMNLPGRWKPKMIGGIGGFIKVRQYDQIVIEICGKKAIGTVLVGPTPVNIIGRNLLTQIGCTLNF

Compound | EC50 [1] [µM] | EC50 [2] [µM] | IC50 [3] [µM] | Ki [3] [µM] | EC50 [4] [µM] | EC50 [5] [µM] | Activity [6] | fold change (FC) [7] | IC50 [8] [µM] | Ki [8] [µM]
COc1ccc(S(=O)(=O)N(CC(C)C)C[C@@H](O)[C@H](Cc2ccccc2)n2cc(COC(=O)N[C@H]3c4ccccc4C[C@H]3O)nn2)cc1 | 0.055 | 0.26 | 0.0157 | 0.0071 | 0.03 | 0.086 | Active | 20 | 0.006 | 0.0027
CC(C)[C@H](NC(=O)[C@H](C)NC(=O)OCc1ccccc1)C(=O)N[C@@H](Cc1ccccc1)[C@@H](O)[C@H](O)[C@H](Cc1ccccc1)NC(=O)[C@@H](NC(=O)[C@H](C)NC(=O)OCc1ccccc1)C(C)C |  |  |  |  | 0.046 | 0.092 |  |  |  | 
